Assay results as given in ChEMBL document CHEMBL5360562 (Eur J Med Chem, 2023).

How the values were obtained:
[1] = test system: Acinetobacter baumannii; assay: Potentiation of Clarithromycin antibacterial activity against Acinetobacter baumannii AB5075 assessed as clarithromycin MIC at 30 uM incubated for 16 hrs by broth microdilution method; type: functional
[2] = test system: Acinetobacter baumannii; assay: Potentiation of Clarithromycin antibacterial activity against Acinetobacter baumannii AB5075 assessed as fold reduction in clarithromycin MIC at 30 uM incubated for 16 hrs by broth microdilution method; type: functional
Method in brief: (§1)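 Checkerboard-style potentiation by broth microdilution. 6 h day cultures in CAMHB diluted to 5×10^5 CFU/mL. Adjuvant added from 10 mM DMSO stock at fixed concentration throughout. […] Controls: antibiotic alone, adjuvant alone, media only. Incubated stationary at 37 °C for 16 h. MIC is lowest concentration with no visible growth; fold reduction taken against the antibiotic-alone lane.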

[3] = test system: Acinetobacter baumannii; assay: Antibacterial activity against Acinetobacter baumannii AB5075 assessed as reduction in bacterial growth incubated for 16 hrs by broth microdilution method; type: functional
[4] = test system: Acinetobacter baumannii; assay: Potentiation of Clarithromycin antibacterial activity against Acinetobacter baumannii AB5075 assessed as clarithromycin MIC at 7.5 uM incubated for 16 hrs by broth microdilution method; type: functional
[5] = test system: Acinetobacter baumannii; assay: Potentiation of Clarithromycin antibacterial activity against Acinetobacter baumannii AB5075 assessed as fold reduction in clarithromycin MIC at 7.5 uM incubated for 16 hrs by broth microdilution method; type: functional; method in brief: as §1
[6] = test system: Acinetobacter baumannii; assay: Potentiation of Clarithromycin antibacterial activity against Acinetobacter baumannii AB5075 assessed as reduction in clarithromycin MIC at 20 uM incubated for 16 hrs by broth microdilution method; type: functional; conditions: for MIC: Acinetobacter baumannii, AB5075
[7] = test system: Acinetobacter baumannii; assay: Potentiation of Clarithromycin antibacterial activity against Acinetobacter baumannii AB5075 assessed as fold reduction in clarithromycin MIC at 10 uM incubated for 16 hrs by broth microdilution method; type: functional; method in brief: as §1
[8] = test system: Acinetobacter baumannii; assay: Potentiation of Clarithromycin antibacterial activity against Acinetobacter baumannii AB5075 assessed as clarithromycin MIC at 10 uM incubated for 16 hrs by broth microdilution method; type: functional
[9] = test system: Acinetobacter baumannii; assay: Potentiation of rifampicin antibacterial activity against Acinetobacter baumannii AB5075 assessed as rifampicin MIC at 10 uM incubated for 16 hrs by broth microdilution method; type: functional
[10] = test system: Acinetobacter baumannii; assay: Potentiation of Azithromycin antibacterial activity against Acinetobacter baumannii AB5075 assessed as azithromycin MIC at 30 uM incubated for 16 hrs by broth microdilution method; type: functional
[11] = test system: Acinetobacter baumannii; assay: Potentiation of Azithromycin antibacterial activity against Acinetobacter baumannii AB5075 assessed as azithromycin MIC at 10 uM incubated for 16 hrs by broth microdilution method; type: functional
[12] = test system: Acinetobacter baumannii; assay: Potentiation of erythromycin antibacterial activity against Acinetobacter baumannii AB5075 assessed as erythromycin MIC at 10 uM incubated for 16 hrs by broth microdilution method; type: functional
[13] = test system: Acinetobacter baumannii; assay: Potentiation of erythromycin antibacterial activity against Acinetobacter baumannii AB5075 assessed as erythromycin MIC at 20 uM incubated for 16 hrs by broth microdilution method; type: functional
[14] = test system: Acinetobacter baumannii; assay: Potentiation of rifampicin antibacterial activity against Acinetobacter baumannii AB5075 assessed as rifampicin MIC at 30 uM incubated for 16 hrs by broth microdilution method; type: functional
[15] = test system: Acinetobacter baumannii; assay: Potentiation of Azithromycin antibacterial activity against Acinetobacter baumannii AB5075 assessed as azithromycin MIC at 20 uM incubated for 16 hrs by broth microdilution method; type: functional
[16] = test system: Acinetobacter baumannii; assay: Potentiation of erythromycin antibacterial activity against Acinetobacter baumannii AB5075 assessed as erythromycin MIC at 30 uM incubated for 16 hrs by broth microdilution method; type: functional
[17] = test system: Acinetobacter baumannii; assay: Potentiation of rifampicin antibacterial activity against Acinetobacter baumannii AB5075 assessed as rifampicin MIC at 20 uM incubated for 16 hrs by broth microdilution method; type: functional
[18] = Therapeutic index, ratio of IC50 for antiproliferative against human HepG2 cells assessed as reduction in cell viability to MIC for potentiation of Clarithromycin antibacterial activity against Acinetobacter baumannii […] assessed as clarithromycin MIC; type: toxicity, cell-based; conditions: read-out: TI
[19] = test system: Acinetobacter baumannii; assay: Potentiation of rifampicin antibacterial activity against Acinetobacter baumannii AB5075 assessed as fold reduction in rifampicin MIC at 10 uM incubated for 16 hrs by broth microdilution method; type: functional
[20] = test system: Acinetobacter baumannii; assay: Potentiation of Clarithromycin antibacterial activity against Acinetobacter baumannii AB5075 assessed as clarithromycin MIC at 5 uM incubated for 16 hrs by broth microdilution method; type: functional
[21] = test system: Acinetobacter baumannii; assay: Potentiation of Clarithromycin antibacterial activity against Acinetobacter baumannii AB3560 assessed as clarithromycin MIC at 10 uM incubated for 16 hrs by broth microdilution method; type: functional
[22] = Metabolic stability in human liver microsomes assessed as parent compound remaining in presence of NADPH measured at 1 hr by UV-UPLC analysis; type: ADME, Microsome
[23] = Stability of compound in human plasma assessed as parent compound remaining measured at 4 hrs; type: ADME, cell-free
Method in brief: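 Compound at 20 μM final in human plasma (from 10 mM DMSO stock), 37 °C; aliquots at 0, 30, 60, 120, 240 min quenched in internal standard in 1:1 ACN/MeOH, centrifuged, supernatant analysed by UPLC-MRM. Peak-area ratio to internal standard expressed as % parent remaining relative to 0 min; half-life calculated.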

[24] = Antiproliferative against human HepG2 cells assessed as reduction in cell viability incubated for 24 hrs by XTT assay; type: toxicity, cell-based
[25] = test system: Acinetobacter baumannii; assay: Potentiation of Clarithromycin antibacterial activity against Acinetobacter baumannii AB3785 assessed as clarithromycin MIC at 10 uM incubated for 16 hrs by broth microdilution method; type: functional
[26] = test system: Acinetobacter baumannii; assay: Potentiation of Clarithromycin antibacterial activity against Acinetobacter baumannii AB967 assessed as clarithromycin MIC at 10 uM incubated for 16 hrs by broth microdilution method; type: functional
[27] = test system: Acinetobacter baumannii; assay: Potentiation of Clarithromycin antibacterial activity against Acinetobacter baumannii AB5711 assessed as clarithromycin MIC at 10 uM incubated for 16 hrs by broth microdilution method; type: functional
[28] = test system: Acinetobacter baumannii; assay: Potentiation of erythromycin antibacterial activity against Acinetobacter baumannii AB5075 assessed as erythromycin MIC at 7.5 uM incubated for 16 hrs by broth microdilution method; type: functional
[29] = test system: Acinetobacter baumannii; assay: Potentiation of Clarithromycin antibacterial activity against Acinetobacter baumannii AB4498 assessed as clarithromycin MIC at 10 uM incubated for 16 hrs by broth microdilution method; type: functional
[30] = test system: Acinetobacter baumannii; assay: Potentiation of Azithromycin antibacterial activity against Acinetobacter baumannii AB5075 assessed as azithromycin MIC at 7.5 uM incubated for 16 hrs by broth microdilution method; type: functional
[31] = test system: Acinetobacter baumannii; assay: Potentiation of Clarithromycin antibacterial activity against Acinetobacter baumannii AB5674 assessed as clarithromycin MIC at 10 uM incubated for 16 hrs by broth microdilution method; type: functional
[32] = test system: Acinetobacter baumannii; assay: Potentiation of Clarithromycin antibacterial activity against Acinetobacter baumannii AB5075 assessed as fold reduction in clarithromycin MIC at 5 uM incubated for 16 hrs by broth microdilution method; type: functional; method in brief: as §1

Cl.Cl.Nc1nc(-c2ccc(NC(=O)Nc3ccc(-c4c[nH]c(N)n4)c(C(F)(F)F)c3)cc2C(F)(F)F)c[nH]1
MIC [1]: 2 µg/mL | fold change (FC) [2]: 16 | MIC [3]: > 200 µM

Cl.Cl.Nc1nc(-c2cccc(NC(=O)Nc3cccc(-c4c[nH]c(N)n4)c3F)c2F)c[nH]1
MIC [4]: 2 µg/mL | fold change (FC) [5]: 16 | MIC [1]: 0.25 µg/mL | fold change (FC) [6]: 64 | MIC [6]: 0.5 µg/mL | fold change (FC) [7]: 32 | fold change (FC) [2]: 128 | MIC [3]: > 200 µM | MIC [8]: 1 µg/mL

Cl.Cl.Nc1nc(-c2ccc(NC(=O)Nc3ccc(-c4c[nH]c(N)n4)c(Cl)c3)cc2Cl)c[nH]1
MIC [1]: 32 µg/mL | fold change (FC) [2]: 1 | MIC [3]: > 200 µM

Cc1cc(-c2c[nH]c(N)n2)ccc1NC(=O)Nc1ccc(-c2c[nH]c(N)n2)cc1C.Cl.Cl
MIC [1]: 32 µg/mL | fold change (FC) [2]: 1 | MIC [3]: > 200 µM

Nc1nc(-c2ccc(NC(=O)Nc3cccc(-c4c[nH]c(N)n4)c3)cc2)c[nH]1
MIC [9]: 2 µg/mL | MIC [10]: 1 µg/mL | MIC [1]: 0.125 µg/mL | MIC [11]: 16 µg/mL | fold change (FC) [2]: 256 | MIC [3]: > 200 µM | MIC [12]: 16 µg/mL | MIC [13]: 2 µg/mL | MIC [8]: 16 µg/mL | MIC [14]: 0.031 µg/mL | MIC [15]: 4 µg/mL | MIC [16]: 1 µg/mL | MIC [17]: 0.25 µg/mL

Cl.Cl.Nc1nc(-c2ccc(NC(=O)Nc3ccc(-c4c[nH]c(N)n4)c(F)c3)cc2F)c[nH]1
selectivity ratio [18]: 52.9 | fold change (FC) [19]: 4 | MIC [4]: 0.5 µg/mL | MIC [9]: 1 µg/mL | MIC [10]: 0.5 µg/mL | MIC [20]: 2 µg/mL | fold change (FC) [5]: 64 | MIC [1]: ≤ 0.062 µg/mL | MIC [6]: ≤ 0.062 µg/mL | fold change (FC) [7]: 256 | MIC [11]: 2 µg/mL | MIC [21]: 0.5 µg/mL | fold change (FC) [2]: >=512 | MIC [3]: > 200 µM | MIC [12]: 1 µg/mL | Stability [22]: 82% | MIC [13]: 0.5 µg/mL | MIC [8]: 0.125 µg/mL | MIC [14]: 0.125 µg/mL | MIC [15]: 1 µg/mL | Stability [23]: 83% | IC50 at 24 h [24]: 127 µg/mL | MIC [16]: 0.125 µg/mL | MIC [25]: 1 µg/mL | MIC [26]: 0.25 µg/mL | MIC [27]: 1 µg/mL | MIC [28]: 8 µg/mL | MIC [29]: 1 µg/mL | MIC [30]: 16 µg/mL | MIC [17]: 0.25 µg/mL | MIC [31]: 0.5 µg/mL

Cl.Cl.Nc1nc(-c2cc(NC(=O)Nc3ccc(F)c(-c4c[nH]c(N)n4)c3)ccc2F)c[nH]1
MIC [4]: 1 µg/mL | MIC [20]: 2 µg/mL | fold change (FC) [5]: 32 | MIC [1]: 0.125 µg/mL | fold change (FC) [6]: 128 | MIC [6]: 0.25 µg/mL | fold change (FC) [7]: 64 | fold change (FC) [2]: 256 | MIC [3]: > 200 µM | MIC [8]: 0.5 µg/mL | fold change (FC) [32]: 16

Cl.Cl.Nc1nc(-c2ccc(NC(=O)Nc3ccc(F)c(-c4c[nH]c(N)n4)c3)cc2F)c[nH]1
MIC [1]: 0.5 µg/mL | fold change (FC) [6]: 8 | MIC [6]: 4 µg/mL | fold change (FC) [2]: 64 | MIC [3]: > 200 µM

Cl.Cl.Nc1nc(-c2ccc(NC(=O)Nc3ccc(-c4c[nH]c(N)n4)cc3F)c(F)c2)c[nH]1
MIC [1]: 4 µg/mL | fold change (FC) [2]: 8 | MIC [3]: > 200 µM
